High-throughput results (PubChem BioAssay)
GPR7 antag: GPR7 receptor antagonists, primary screen, cell-based, fluorescence, single concentration. Neuropeptides B/W receptor type 1 (Homo sapiens), P48145. GPR7-expressing cells, fluorescence antagonist assay. inhibition, % at 4.4 µM. actives 1.1% (n = 290,000). AID 1861, 2009; in the data active = inhibition above about 16%, passing the limit was not always enough;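 note: cells stimulated with the agonist NPW; 0% = agonist with vehicle and 100% = vehicle without agonist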
Target sequence (P48145 whole entry, looked up): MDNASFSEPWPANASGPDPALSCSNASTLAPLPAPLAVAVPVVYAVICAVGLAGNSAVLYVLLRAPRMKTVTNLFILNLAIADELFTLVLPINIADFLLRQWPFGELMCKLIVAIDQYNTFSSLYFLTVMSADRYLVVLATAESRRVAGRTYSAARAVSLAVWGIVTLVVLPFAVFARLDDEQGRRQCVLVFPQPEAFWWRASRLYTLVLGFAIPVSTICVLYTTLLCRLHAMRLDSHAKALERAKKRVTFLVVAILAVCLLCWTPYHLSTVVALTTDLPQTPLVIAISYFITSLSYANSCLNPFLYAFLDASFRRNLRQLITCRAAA
GRK2 inh: compounds blocking aptamer binding on GRK2 – biochemical, human GRK2, bead flow cytometry, HTS, primary screen. actives 0.59% (n = 330,000). inhibition of aptamer binding, % at 10 µM. Beta-adrenergic receptor kinase 1 (Homo sapiens), P25098. FAM-aptamer displacement from GRK2;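 active = inhibition of aptamer binding above 40%, roughly 3 SD of noise, on plates passing a quality check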;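 note: median bead fluorescence of bound FAM aptamer so fluorescent compounds give negative values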
core dimer inh: inhibitors of HCV core protein dimerization, primary screen, biochemical, TR-FRET, high-throughput; TR-FRET GST/Flag-core106 dimerization, 1536-well; inhibition, % at 5 µM; actives 0.33% (n = 300,000); AID 1899, 2009;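 active = inhibition above the mean of all tested compounds plus 3 SD, set per screening campaign, cut at about 45% in these data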
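System: GST-tagged and Flag-tagged HCV core protein residues 1-106 / Input: core106 proteins, GST 13.5 nM and Flag 17 nM / Buffer or medium: KF-containing HEPES buffer, pH 7.45, DTT, CHAPS, BSA / Probe or stimulus: Eu-anti-GST and XL665-anti-Flag labelled anti-tag antibodies / Schedule: 4 h, 22.5 °C incubation / Technique: TR-FRET 671 and 617 nm emission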
DNA FID counter-1: compounds displacing fluorescent DNA intercalator, primary screen, artefact control for HCV NS3 helicase inhibitor project, biochemical, FID fluorescence | DNA fluorescent intercalator displacement | inhibition, % at 7.9 µM | actives 0.17% (n = 290,000) | AID 1845, 2009;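 note: 0% = vehicle and 100% = reference compound; higher means more ethidium bromide displaced from hairpin DNA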
DAGLB inh: DAGLB lipase inhibitors, primary screen, biochemical, fluorescence, HTS. Diacylglycerol lipase-beta (Homo sapiens), Q8NCG7. HEK293T DAGLB membrane lysate, EnzChek fluorogenic substrate. inhibition, % at 5.17 µM. actives 0.059% (n = 340,000); in the data active = inhibition above about 34%;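 note: 0% = enzyme with vehicle and 100% = wells lacking enzyme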
NS3 helicase inh: inhibitors of HCV NS3 helicase, primary screen, biochemical, Cy5 molecular beacon fluorescence; Hepatitis C virus NS3 helicase; NS3 helicase DNA unwinding; inhibition, % at 10.9 µM; actives 0.56% (n = 290,000);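 active = inhibition above the mean of all tested compounds plus 3 SD, set per campaign, cut at about 35% in these data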;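 note: 0% = DMSO wells and 100% = thioflavine S control wells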
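Compound dosing – single dose, 10.9 µM nominal final, DMSO 0.8% final · System – NS3 helicase fragment of HCV · Buffer or medium – MOPS pH 6.5, MgCl2, DTT, Tween20, BSA · Signal – Cy5 beacon fluorescence read at start and 1 h · Also added – annealed dual-labelled DNA beacon duplex, ATP-started · Schedule – 1 h at 25 °C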
NS3 hel confirm: HCV NS3 helicase inhibitors, retest, confirmation, biochemical, Cy5 molecular beacon fluorescence, triplicate; shares compounds with NS3 helicase inh; NS3 helicase DNA unwinding; inhibition, % at 10.9 µM; actives 31% (n = 1,600);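 active = inhibition above the mean of all tested compounds plus 3 SD, cutoff set per campaign, cut at about 36% in these data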
DNA FID counter-2: compounds displacing fluorescent DNA intercalator, artefact control for HCV NS3 helicase inhibitor project, biochemical, FID fluorescence, triplicate; shares compounds with NS3 helicase inh; DNA fluorescent intercalator displacement; inhibition, % at 7.9 µM; actives 4% (n = 1,600);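 note: 0% = vehicle and 100% = reference compound; higher means more displacement of ethidium bromide from the DNA hairpin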
* hit, by the source's call; / = not tested or not shown. An excerpt weighted towards active compounds, which were near 2.2% of everything screened. Cut-off read from the data, not from the text of the source, unless noted: active = inhibition above about 37%; inactive = the rest.

SMILES | GPR7 antag | GRK2 inh | core dimer inh | DNA FID counter-1 | DAGLB inh | NS3 helicase inh | NS3 hel confirm | DNA FID counter-2
O=C(N/C=N/O)C(c1ccccc1)c1ncc(C(F)(F)F)cc1Cl (stereo unspecified) | 1 | 0 | -14 | -15 | 0 | 15 | / | /
NC(=O)NN=C1CCN2CCCc3cccc1c32 | / | / | / | / | 1 | / | / | /
CCCCC(=O)NCc1ccc(Cl)cc1 | -12 | 1 | -3 | -2 | 1 | 17 | / | /
CCN(CC)c1ccc(N=Cc2c(C)[nH]c3ccccc23)cc1 | -13 | 7 | -15 | 3 | 10 | 38* | 28 | 39*
CCOC(=O)Cc1csc(N/N=C\c2ccc(N(C)C)cc2)n1 | 1 | 0 | 18 | -20 | 13 | 50* | -16 | 2
CC(=O)c1cccc(NC(=O)/C(=C\c2cccnc2)NC(=O)c2ccco2)c1 | -2 | 0 | -2 | 0 | 1 | 7 | / | /
CC1(C)CC[C@]2(C(=O)n3ccnc3)CC[C@]3(C)[C@H](C(=O)C=C4[C@@]5(C)C=C(C#N)C(=O)C(C)(C)[C@@H]5CC[C@]43C)[C@@H]2C1 | / | / | / | / | 18 | / | / | /
N#Cc1c(N2C(=O)Nc3ccccc3N2O)sc2c1CCCCCC2 | 16 | 0 | 12 | -22 | 15 | 42* | 54* | -7
COc1ccc([C@H]2C[C@@H](O)[C@H](n3cc(COC(=O)c4ccccc4)nn3)CN2CC2CCCCC2)cc1 | / | / | / | / | -3 | / | / | /
CCCCOc1ccc(C(=O)Nc2ccc(S(=O)(=O)Nc3onc(C)c3C)cc2)cc1 | -18 | 0 | 19 | -15 | 10 | 40* | 54* | -21
CC(C)CSc1oc(-c2ccco2)nc1S(=O)(=O)c1ccccc1 | -9 | 6 | 9 | -23 | -5 | 40* | -23 | -27
O=C(c1ccccc1)N1CCN(c2ccc(N3CCOCC3)nn2)CC1 | / | 0 | 2 | / | -5 | / | / | /
CN(Cc1ccccc1)C(=O)CN1C(=O)NC2(CCCc3sccc32)C1=O (stereo unspecified) | / | / | / | / | 1 | / | / | /
COc1ccc(CCNC(=O)N[C@@H](Cc2ccccc2)C(=O)O)cc1 | 4 | 0 | -4 | -11 | 1 | 1 | / | /
COc1ccc2ccccc2c1C(=O)/C=C\c1ccoc1 | -10 | 2 | 21 | -20 | -3 | 55* | 9 | 4
Cc1ccc(C=Nc2ccc(N(C)C)cc2)o1 | -5 | 10 | -43 | 1 | 9 | 39* | -12 | 19
Cc1ccc(OCC(=O)NNC(=O)c2cc(S(=O)(=O)N(C)C)ccc2N2CCCC2)cc1 | / | / | / | / | 0 | / | / | /
Cc1ccc(-c2nn3c(C)nnc3s2)cc1NC(=O)c1ccc(-c2cccc(Cl)c2)o1 | 3 | / | / | -34 | 6 | 60* | -8 | -27
COCc1c(C(=O)NC2CCCCC2)sc2cccc(F)c12 | / | 3 | / | / | -8 | / | / | /
CCOc1ccc(-n2nc3ccc(N)cc3n2)cc1 | -22 | 2 | / | -13 | 1 | 44* | -15 | -1
CCC(Cc1ccccc1)NC(=O)C1CC1 (stereo unspecified) | -6 | 2 | / | -11 | 0 | 41* | 0 | 9
CN(C)N(C(=O)c1cc(-c2cccs2)nn1-c1ccccc1)C1CCS(=O)(=O)C1 (stereo unspecified) | / | 2 | / | / | 1 | / | / | /
CC1CCCN(C(C(=O)Nc2ccc3c(c2)OCO3)c2ccccc2)C1 (stereo unspecified) | / | 0 | 13 | / | -1 | / | / | /
CCN(CCO)c1nc(SC)nc2c1sc1nc(-c3ccco3)c3c(c12)CCC3 | 0 | 5 | 80* | -23 | -3 | 36* | 81* | 27
O=C(NCC1CCN(C(=O)c2c(F)c(F)c(F)c(F)c2F)CC1)c1c(F)c(F)c(F)c(F)c1F | -12 | 0 | / | -31 | -2 | -4 | / | /
SMILES | GPR7 antag | GRK2 inh | core dimer inh | DNA FID counter-1 | DAGLB inh | NS3 helicase inh | NS3 hel confirm | DNA FID counter-2
CCOC(=O)c1c(-c2ccc(C)cc2)csc1NC(=O)C1CC=CCC1C(=O)O (stereo unspecified) | 8 | 4 | 18 | -7 | -3 | 43* | 74* | -16
C(=C\c1ccccc1)/C=N/Nc1ccc2nncn2n1 | 16 | 1 | -7 | -5 | / | 44* | -14 | -19
CCc1cc(=O)oc2cc(C)c(CN3CCCCC3)c(O)c12 | 5 | 2 | 16 | -19 | 3 | 36* | -24 | -5
COC(=O)c1c(NC(=O)CSc2nc3ccccc3c(=O)n2-c2ccccc2)sc(C)c1C | 9 | 0 | 28 | -20 | 0 | 48* | 10 | -20
CC(OC(=O)c1ccc(Cl)c(S(=O)(=O)N2CCCC2)c1)C(=O)NC1CCCCC1C (stereo unspecified) | -15 | 6 | -20 | -44 | / | 37* | -14 | -16
Cn1cccc1CC(=O)NNC(=S)Nc1ccc(F)cc1 | -6 | 0 | -5 | -17 | 0 | 36* | -17 | 1
O=c1nc2s/c(=C\c3ccco3)c(=O)n2nc1Cc1ccc(F)cc1 | 2 | 18 | 37 | -12 | 2 | 47* | 9 | 5
O=C(O)c1nn(Cc2csc(-c3ccccc3)n2)c(=O)c2ccccc12 | -7 | 0 | -7 | -41 | -3 | 48* | 8 | -23
COc1ccc(CC(=O)NC2CCCCCC2)c(OC)c1 | 1 | 4 | 1 | -22 | -1 | 9 | / | /
Cn1nc(C(F)(F)F)c(C(=O)Nc2ccc(F)cc2F)c1Oc1cccc(Cl)c1 | -16 | 0 | -4 | -8 | -14 | -5 | / | /
CC(C)(C)C(=O)Nc1cc2c3c(c1)CCN3C(=O)CC2 | 2 | 5 | 5 | -1 | -2 | 7 | / | /
CC(=O)NN1C(=O)/C(=C\c2ccc(C)cc2)SC1=S | -1 | 0 | -4 | 5 | 2 | 7 | / | /
O=C(CNc1ccc2ccccc2c1)N/N=C/c1ccc([N+](=O)[O-])o1 | -4 | 1 | -8 | -12 | 4 | 55* | 0 | 11
